# Bioassay records: PubChem, The Scripps Research Institute Molecular Screening Center
# Rows were chosen to be rich in hits. Some 2.8% of all compounds tested hit in one or more screens of this group.
# PAFAH1B2 FP inh – blocks human PAF acetylhydrolase 1b catalytic subunit 2; P68402; recombinant PAFAH1B2, FP-rhodamine activity probe, fluorescence polarization; inhibition, % at 3.39 µM; 1.2% of 340,000 active;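 active = inhibition above the mean of all tested compounds plus 3 SD, cut at about 24% in these data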;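 also: 0% = enzyme with DMSO and 100% = wells lacking PAFAH1B2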
# Target sequence (P68402 whole entry, looked up): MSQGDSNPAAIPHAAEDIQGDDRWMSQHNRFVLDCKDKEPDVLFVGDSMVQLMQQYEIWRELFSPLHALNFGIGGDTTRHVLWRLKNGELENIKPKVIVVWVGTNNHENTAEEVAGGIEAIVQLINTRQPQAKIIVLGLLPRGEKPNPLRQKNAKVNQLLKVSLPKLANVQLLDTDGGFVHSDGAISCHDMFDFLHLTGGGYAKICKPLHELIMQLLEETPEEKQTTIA
# HTRA1 inh – inhibitors of human serine peptidase HTRA1; inhibition, % at 5.96 µM; AID 504803; 0.5% of 340,000 active; Q92743; recombinant HTRA1, FP-rhodamine activity-based probe, fluorescence polarization; in the data active = inhibition above about 36%;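 also: 0% = enzyme with DMSO and 100% = wells lacking enzyme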
# PAFAH1B3 inh – blocks human PAF acetylhydrolase 1B catalytic subunit 3; recombinant PAFAH1B3, FP-rhodamine probe, fluorescence polarization; inhibition, % at 3.39 µM; 0.28% of 340,000 active;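 active = inhibition above the screen-wide average of all tested compounds plus 3 SD, cut at about 25% in these data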;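 also: 0% = enzyme with DMSO only and 100% = wells lacking PAFAH1B3 protein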
# PAFAH2 FP inh – inhibitors of human PAFAH2 | Q99487 | recombinant PAFAH2, FP-rhodamine activity probe, fluorescence polarization | inhibition, % at 3.39 µM | 0.99% of 340,000 active | AID 492956;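 active = inhibition above the mean over all tested compounds plus 3 SD, cut at about 30% in these data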;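 also: inhibitors block probe labeling of enzyme so polarization drops; 0% = enzyme with DMSO and 100% = wells lacking PAFAH2 protein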
# pPAFAH inh – pPAFAH (human) enzyme inhibition | 1.5% of 330,000 active | Q13093 | recombinant pPAFAH, FP-rhodamine probe fluorescence polarization | AID 463082 | inhibition, % at 3.39 µM;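 active = inhibition above the mean inhibition across the screen plus 3 SD, cut at about 25% in these data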;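 also: inhibitors block binding of the rhodamine activity-based probe so polarization drops; 0% = enzyme with DMSO and 100% = wells lacking pPAFAH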
# Target sequence (Q13093 whole entry, looked up): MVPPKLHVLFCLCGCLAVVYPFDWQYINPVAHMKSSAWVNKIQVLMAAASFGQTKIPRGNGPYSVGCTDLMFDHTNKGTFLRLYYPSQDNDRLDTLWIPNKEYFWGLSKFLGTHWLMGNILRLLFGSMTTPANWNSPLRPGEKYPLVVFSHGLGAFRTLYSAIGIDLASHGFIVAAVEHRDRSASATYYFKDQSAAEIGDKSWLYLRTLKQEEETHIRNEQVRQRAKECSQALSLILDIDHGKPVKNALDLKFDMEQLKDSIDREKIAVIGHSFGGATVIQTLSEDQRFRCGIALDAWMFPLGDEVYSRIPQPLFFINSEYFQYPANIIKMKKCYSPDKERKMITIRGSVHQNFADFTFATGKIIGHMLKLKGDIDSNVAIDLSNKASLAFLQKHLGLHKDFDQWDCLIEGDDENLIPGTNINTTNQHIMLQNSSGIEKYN
# mABHD4 FP – inhibits mouse alpha/beta hydrolase domain 4; Q8VD66; purified mABHD4, FP-Rh probe fluorescence polarization; inhibition, % at 8.92 µM; 0.54% of 370,000 active;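 active = inhibition exceeding the mean over every tested compound plus 3 SD, cut at about 30% in these data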;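 also: 0% = plate median of compound wells and 100% = S159A mutant with DMSO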
#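 assay system = mABHD4 protein | compound dosing = single nominal dose of 8.92 µM, 0.89% DMSO final | read-out basis = percent inhibition of probe binding, normalized to plate controls | schedule = Enzyme–compound pre-incubation 45 min, then probe 60 min, both 25 °C | detection = fluorescence polarization, excitation 525 nm, emission 598 nm, BODIPY TMR filters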
# * hit, by the source's call; . = no result shown.
SMILES,PAFAH1B2 FP inh,HTRA1 inh,PAFAH1B3 inh,PAFAH2 FP inh,pPAFAH inh,mABHD4 FP
O=C(O)c1cc(-c2ccc(Cl)c(Cl)c2)n(-c2ccccc2)n1,29*,-1,1,-2,6,10
O=C(CSc1nnc(-c2ccccc2)n1Cc1ccco1)Nc1ccc(OCc2ccccc2)cc1,.,.,.,.,.,-22
CSCC(=O)NC1CCCN(C2Cc3ccccc3C2)C1 (stereo not drawn),4,-1,-4,6,2,10
CC(NC(=O)CSc1ncccc1C(=O)O)C1CC2CCC1C2 (stereo not drawn),29*,3,0,8,3,-1
COC(=O)[C@]12C[C@H](CC(=O)NCC34CC5CC(CC(C5)C3)C4)C(=O)N(CCc3ccc(OC)c(OC)c3)C1=C[C@H](COCc1ccccc1)O[C@@H]2C,.,.,.,.,.,2
Cc1cccc(N2CCN(C(=O)c3cc4n(n3)C(C(F)(F)F)CC(c3ccco3)N4)CC2)c1C (stereo not drawn),3,-32,4,7,34*,-7
Cn1cccc1C(=O)N1CCN(S(=O)(=O)c2ccc([N+](=O)[O-])cc2)CC1,.,.,.,.,.,10
COc1cccc(C(=O)/C(C#N)=N/Nc2cccc(-c3ccnc(C)n3)c2)c1,4,3,6,4,32*,-1
Cc1ccc(-c2csc(NCCn3c(C)nc4cc(C(F)(F)F)ccc43)n2)cc1,37*,-5,5,1,4,-5
Cc1cc(-c2cccc([N+](=O)[O-])c2)nc2ccccc12,-1,-4,0,-5,3,2
CC(NC(=O)CSc1n[nH]c(=O)[nH]c1=O)C1CC2CCC1C2 (stereo not drawn),27*,4,5,-3,0,2
CC[n+]1c(/C=C/N(C)c2ccccc2)oc2ccc(Cl)cc21,1,0,1,0,9,18
Nc1nnc(SCC(=O)NCCOc2ccccc2)s1,4,2,6,3,-4,-11
O=C(NCc1ccccc1F)c1cccs1,3,-1,5,-2,-1,1
CCOC(=O)Cc1nc(N2CCN(C=O)CC2)c2c(C)c(C(=O)OCC)sc2n1,.,.,.,.,.,-2
COc1cc(NC(=O)CSc2ncnc3sc4c(c23)CCCC4)c(C(=O)O)cc1OC,6,0,10,21,26*,11
O=C(CN1C(=O)/C(=C/c2ccco2)SC1=S)Nc1ccc(O)c(C(=O)O)c1,4,3,19,14,33*,-29
CCOc1ccc2nc(SCC(=O)NC(=O)NCc3ccco3)sc2c1,-20,-32,6,-5,26*,-20
O=C(Nc1ccc(F)cc1)OCc1cn(Cc2ccc(C(F)(F)F)cc2)nn1,.,.,.,.,.,-11
Cc1ccc(-c2cc(C(=O)NN=C/C=C/c3ccco3)[nH]n2)cc1C,.,.,.,.,.,-35
Cc1ccc(OCc2nnc(SCC(=O)Nc3cccc4ccccc34)n2Cc2ccco2)cc1,.,.,.,.,.,-13
Cc1cccc(NC(=O)CN2CCN(CC(=O)NCc3ccc(Cl)cc3Cl)CC2)c1C,4,6,0,7,3,0
S=C1NCN(CCc2ccccc2)CN1Cc1ccccc1,26*,2,2,10,-3,-5
Cc1ccc(NS(=O)(=O)c2ccc3[nH]c(=O)sc3c2)cc1,22,-7,-4,-1,29*,-9
O=S(=O)(Nc1ccc(Br)cc1)c1cccc(NS(=O)(=O)c2cccs2)c1,75*,-6,-1,43*,.,-17
SMILES,PAFAH1B2 FP inh,HTRA1 inh,PAFAH1B3 inh,PAFAH2 FP inh,pPAFAH inh,mABHD4 FP
COc1ccc(Cn2ccc3ccc(-c4ccc5ccn(C(=O)C6CCC6)c5c4)cc32)cc1,.,.,.,.,.,-12
CC(C)CN1C(=O)C[C@]2(C(=O)N(C)c3ccc(NC(=O)C(F)(F)F)cc32)C1c1ccccc1 (stereo partly drawn),.,.,.,.,.,-1
CC(=O)Nc1ccc(NC(=O)CSc2nnc(-c3cccs3)o2)cc1,.,.,.,.,.,-3
COc1ccc(-n2c(SCC(=O)NN=Cc3c(O)ccc4ccccc34)nnc2-c2ccc(C(C)(C)C)cc2)cc1,.,.,.,.,.,12
COC(=O)[C@]12C[C@H](CC(=O)N3CCCCC3)C(=O)N(Cc3ccc(Cl)cc3Cl)C1=C[C@H](C(C)(C)C)O[C@@H]2C,.,.,.,.,.,3
COc1ccc(NC(=O)C2CCC2)cc1S(=O)(=O)Nc1cc(C)ccc1Br,5,-30,6,0,29*,-9
COc1ccc(C)cc1NC(=O)CN1CCN(S(=O)(=O)c2ccc(Cl)cc2)CC1,28*,2,9,2,-4,1
CC(=O)c1ccc(NC(=O)C2CCCN(S(=O)(=O)c3cccc4nonc34)C2)cc1 (stereo not drawn),29*,-5,7,-2,-2,.
O=C(NCc1ccco1)c1c2c(nc3ccccc13)CCC2,4,20,6,15,27*,21
CCOc1ccc(-n2c(SCC(=O)Nc3cc(C)c(NC(=O)c4ccccc4)cc3OC)nnc2-c2ccncc2)cc1,.,.,.,.,.,-4
O=C1NC[C@@H](c2ccccc2)OC(=O)[C@H](Cc2ccc(F)cc2)C/C=C\C[C@H]1CC(=O)N(CCO)Cc1ccccc1,29*,-14,7,5,-1,-7
CC1(C)N([O-])c2cc([N+](=O)[O-])ccc2[N+]1=O,.,.,.,.,31*,37*
NC(=O)c1ccc(NC(=O)COC(=O)CCCN2C(=O)c3cccc4cccc(c34)C2=O)cc1,5,-4,-8,2,5,10
CC(C)c1ccc(NC(=O)CSc2nnc(-c3ccco3)n2C)cc1,.,.,.,.,.,0
C=CCN1C(=O)C(Cc2ccc(OC)cc2)S/C1=N/N=C/c1ccco1 (stereo not drawn),0,-15,0,-4,28*,-4
O=S(=O)(Nc1cccnc1)c1ccc(Br)c2ccccc12,26*,-11,9,3,11,-8
O=C(c1cc(S(=O)(=O)N2CCN(c3ccccc3)CC2)ccc1Cl)N1CCCCCCC1,6,-11,0,0,32*,6
COc1ccc2c(c1)CN1C(=O)N(CC(C)C)S(=O)(=O)CC21 (stereo not drawn),.,.,.,.,.,-1
COc1ccc(/C=C2\SC(=S)N(c3cccnc3)C2=O)cc1,-1,2,8,0,5,2
